Bioassay records (PubChem)
Sampled rows, rich in hits. Any-hit rate of the full collection: about 5.8%.
Pf Dd2 inh: inhibitors of Plasmodium falciparum Dd2 growth. P. falciparum Dd2 growth, SYBR Green, 72 h; active compounds read low. 94,000 tested, 2.3% active. activity change, % at 10 µM. AID 1159554; in the data active = activity change below about -80%; inconclusive = no clear call, values can overlap the other calls
T cruzi growth-1: T. cruzi proliferation inhibition. T. cruzi beta-gal in NIH3T3, GalScreen luminescence, 90 h. inhibition, % at 8.34 µM. 77,000 tested, 5.9% active;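 active = mean inhibition above about 93%, with at least 55% of replicates each passing it, limit read from the data, passing the limit was not always enough; inconclusive = only one of those two conditions holds; inactive = neither condition holds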
IDH1 mut inh: inhibitors of human IDH1 R132H; O75874; IDH1 R132H reductase, diaphorase/resazurin fluorescence, 60 min; inhibition, % at 10 µM; 70,000 tested, 0.18% active; AID 624101; in the data active = inhibition above about 34%; inconclusive = no clear call, values can overlap the other calls; inactive = below about 11%
GASC1 inh: KDM4C (human) demethylase inhibition | Q9H3R0 | AID 720574 | 96,000 tested, 0.15% active | GST-KDM4C 2-372, H3K9me3 peptide, LANCE TR-FRET | inhibition, % at 12.5 µM;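 active = mean replicate inhibition above about 25%, with at least 55% of replicates also reaching it, limit read from the data, passing the limit was not always enough; inconclusive = only one of those two conditions met; inactive = neither condition met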
Target sequence (Q9H3R0 2-372 limits assumed): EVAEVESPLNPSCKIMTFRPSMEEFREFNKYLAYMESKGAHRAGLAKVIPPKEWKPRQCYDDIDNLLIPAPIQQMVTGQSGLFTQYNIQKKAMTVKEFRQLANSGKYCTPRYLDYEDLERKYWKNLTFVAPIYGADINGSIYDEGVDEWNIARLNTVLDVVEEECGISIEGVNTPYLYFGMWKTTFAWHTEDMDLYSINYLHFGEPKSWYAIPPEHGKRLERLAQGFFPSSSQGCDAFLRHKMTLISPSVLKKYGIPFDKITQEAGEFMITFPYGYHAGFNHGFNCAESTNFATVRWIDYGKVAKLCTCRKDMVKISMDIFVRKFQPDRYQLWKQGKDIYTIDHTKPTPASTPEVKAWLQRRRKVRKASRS
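reagent = H3K9me3 peptide substrate, Fe(II), 2-oxoglutarate | system = GST-tagged GASC-1 (JMJD2C) catalytic fragment, aa 2-372 | amount = enzyme final amount 10 nM | read-out = Fall in 671/618 emission ratio as inhibition | medium = HEPES buffer, pH 7.5, plus ascorbate | schedule = 30 min reaction, 60 min detection, RT | measured by = LANCE TR-FRET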
T cruzi growth-2: blocks T. cruzi growth in NIH3T3 host cells; shares compounds with T cruzi growth-1; T. cruzi beta-gal in NIH3T3, GalScreen luminescence, 90 h; inhibition, % at 8.35 µM; 5,600 tested, 72% active;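 active = mean replicate inhibition above about 95% and at least 55% of replicates individually reaching it, limit read from the data; inconclusive = only one of the two criteria is met; inactive = neither criterion is met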
T cruzi growth-3: inhibitors of T. cruzi proliferation; T. cruzi beta-gal in NIH3T3, GalScreen luminescence, 90 h; inhibition, % at 2.09 µM; AID 651740; shares compounds with T cruzi growth-1; 5,600 tested, 21% active;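 active = mean inhibition above about 95%, with at least 55% of replicates also reaching it, limit read from the data; inconclusive = meets just one of the two conditions; inactive = meets neither condition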
3T3 cytotox: kills mouse NIH/3T3 fibroblasts | NIH/3T3 viability, CellTiter-Glo ATP luminescence, 90 h | shares compounds with T cruzi growth-1 | 5,600 tested, 14% active | cytotoxicity (signal decrease), % at 8.35 µM;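 active = mean signal decrease across replicates above about 35% based on untreated-well scatter, with enough replicates individually passing, limit read from the data; inconclusive = no rule stated though some were filed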
NIH3T3 tox 2: NIH/3T3 (mouse) viability loss; inhibition, % at 24.9 µM; 5,600 tested, 56% active; AID 651744; shares compounds with T cruzi growth-1; NIH/3T3 viability, CellTiter-Glo ATP luminescence, 90 h;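 active = mean loss of cell viability signal at or above a set limit, and enough replicates individually reaching it; inconclusive = meets only the mean limit or only the replicate share; inactive = meets neither condition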
Hits are given with their value; – = inactive; ? = inconclusive; · = no result given.

SMILES	Pf Dd2 inh	T cruzi growth-1	IDH1 mut inh	GASC1 inh	T cruzi growth-2	T cruzi growth-3	3T3 cytotox	NIH3T3 tox 2
N#C/C(=C\c1ccc(C2=CCOc3ccccc32)s1)S(=O)(=O)c1ccccc1	·	·	–	·	·	·	·	·
COc1cccc(-c2ccc3c(c2)[C@H]2[C@H](CCN2C(=O)c2ccc4c(c2)OCO4)[C@H](CO)N3C)c1	–	–	·	–	·	·	·	·
C[C@@H]1CCCCO[C@H](CN(C)C(=O)Nc2cccc3ccccc23)[C@H](C)CN([C@H](C)CO)C(=O)c2cc(NS(=O)(=O)c3ccc(Cl)cc3)ccc2O1	–	105	–	–	108	113	–	–
NC(N)=NS(=O)(=O)c1ccc(NC(=O)OC2CCCC2)cc1	·	·	–	·	·	·	·	·
C[C@H](CO)N1C[C@H](C)[C@@H](CN(C)S(=O)(=O)c2ccccc2)OCCCC[C@H](C)Oc2ccc(NC(=O)C3CCCCC3)cc2C1=O	–	–	·	–	·	·	·	·
COc1ccc2c3c(n(C)c2c1)[C@H](CO)N(Cc1cc(F)ccc1F)CC31CCN(C(C)=O)CC1	–	·	·	–	·	·	·	·
O=S(=O)(c1ccccc1)N1CCCCN2[C@H](CO)[C@H](c3ccc(-c4ccccc4)cc3)[C@@H]2C1	–	104.2	·	–	100.1	–	–	49.0
C[C@H](CO)N1C[C@H](C)[C@H](CN(C)Cc2ccc(O)cc2)OCc2ccccc2-c2c(n(C)c3ccccc23)C1=O	–	·	·	–	·	·	·	·
COc1ccc(-c2ccc3c(c2)O[C@H](CN(C)C(=O)c2ccccc2F)[C@@H](C)CN([C@H](C)CO)S3(=O)=O)cc1	–	108	–	–	102	–	–	36
CCCNC(=O)[C@H]1[C@H](CO)[C@H]2Cn3c(ccc(C4=CCCC4)c3=O)[C@@H]1N2C(C)=O	–	–	·	–	·	·	·	·
Cc1ccc(NC(=O)CNS(=O)(=O)c2ccccc2)cc1Cl	·	·	–	·	·	·	·	·
C[C@@H]1CN([C@@H](C)CO)S(=O)(=O)c2ccc(C#CCN(C)C)cc2O[C@@H]1CN(C)C(=O)C1CCCCC1	–	·	–	–	·	·	·	·
C[C@@H]1CN([C@@H](C)CO)C(=O)CCCn2nncc2CO[C@@H]1CN(C)Cc1ccc(C(=O)Nc2ccccc2N)cc1	–	–	·	–	·	·	·	·
CCn1c(SCC(=O)Nc2ccc(Cl)cc2Cl)nnc1-c1ccccc1F	·	·	–	·	·	·	·	·
Cc1ccc(S(=O)(=O)Nc2ccc3c(c2)C(=O)N([C@@H](C)CO)C[C@H](C)[C@H](CN(C)C(=O)Nc2cccc4ccccc24)OCCCC[C@H](C)O3)cc1	?	105	·	–	106	–	–	–
CCOC(=O)Cc1nc(OCC(=O)c2ccc(F)cc2)cs1	·	·	–	·	·	·	·	·
CC(C)CC#Cc1ccc2c(c1)O[C@@H](CN(C)C(=O)c1ccccc1F)[C@@H](C)CN([C@@H](C)CO)S2(=O)=O	–	?	–	–	96	–	–	106
COc1ccc(Cl)cc1NC(=O)CSc1nnc(-c2cccc(C)c2)n1C	·	·	–	·	·	·	·	·
C[C@H](CO)N1C[C@H](C)[C@H](CN(C)Cc2ccc(-c3ccccc3)cc2)Oc2cc(C#C[C@@H](C)O)ccc2S1(=O)=O	–	102.6	–	–	96.0	114.9	52.2	102.3
C[C@H](CO)N1C[C@H](C)[C@@H](CN(C)Cc2ccc3c(c2)OCO3)Oc2c(NC(=O)Nc3ccc(C(F)(F)F)cc3)cccc2C1=O	–	104	·	–	97	105	–	97
COc1ccc(S(=O)(=O)N(C)C[C@@H]2Oc3cc(C#CC4CCCC4)ccc3S(=O)(=O)N([C@H](C)CO)C[C@H]2C)cc1	–	–	–	–	·	·	·	·
C[C@@H]1CCCCO[C@H](CN(C)Cc2ccc3c(c2)OCO3)[C@@H](C)CN([C@@H](C)CO)C(=O)c2cc(NC(=O)NC3CCCCC3)ccc2O1	·	–	–	–	·	·	·	·
CN(C)C(=O)c1cccc(-c2ccc3c(c2)[C@H]2[C@H](CCN2C(=O)c2cccc(F)c2)[C@@H](CO)N3C)c1	–	98.7	·	–	103.4	–	–	–
OC[C@H]1[C@H](c2ccc(C#Cc3cccnc3)cc2)[C@H]2CN(Cc3ccccc3F)CCCCN21	–	110.4	·	–	107.0	–	–	103.5
COc1ccc(NC(=O)C(=O)NCC(=O)Nc2ccccc2OC)cc1	·	·	–	·	·	·	·	·
SMILES	Pf Dd2 inh	T cruzi growth-1	IDH1 mut inh	GASC1 inh	T cruzi growth-2	T cruzi growth-3	3T3 cytotox	NIH3T3 tox 2
O=C(O)CCc1ccc(-c2ccc(F)cc2)n1-c1ccc(C(=O)O)cc1	·	·	–	·	·	·	·	·
C[C@H]1CN([C@@H](C)CO)S(=O)(=O)c2ccc(C#Cc3ccc(F)cc3)cc2O[C@@H]1CN(C)S(C)(=O)=O	–	122	–	–	102	–	?	87
CCCC#Cc1cnc2c(c1)C(=O)N([C@H](C)CO)C[C@H](C)[C@@H](CN(C)Cc1ccccc1F)O2	–	–	–	–	·	·	·	·
C[C@H]1CN([C@@H](C)CO)C(=O)c2cccc(NC(=O)c3ccncc3)c2O[C@H]1CN(C)Cc1ccncc1	–	–	·	–	·	·	·	·
O=C(C[C@@H]1C[C@H]2c3cc(NC(=O)NC4CCCC4)ccc3O[C@H]2[C@H](CO)O1)NCc1ccccc1	–	102.0	–	–	–	–	–	–
C[C@H](CO)N1C[C@H](C)[C@@H](CN(C)Cc2ccc(-c3ccccc3)cc2)OCc2cnnn2CCCC1=O	–	?	·	–	–	–	–	51
COc1ccc(-c2ccccc2[C@H]2[C@@H](C#N)N(C(=O)C3CCC3)[C@H]2CO)cc1	–	·	·	–	·	·	·	·
CO[C@H](CN(C)S(=O)(=O)c1ccc(F)cc1)[C@H](C)CN([C@H](C)CO)S(=O)(=O)c1cccc(Cl)c1	–	101	–	–	–	·	–	55
Cc1ccc(S(=O)(=O)Nc2ccc3c(c2)C(=O)N([C@@H](C)CO)C[C@@H](C)[C@H](CN(C)C(=O)Nc2ccc(F)cc2)OCCCC[C@@H](C)O3)cc1	–	?	–	–	101	–	–	–
C[C@H]1CCCCO[C@@H](CN(C)Cc2ccc(C(F)(F)F)cc2)[C@@H](C)CN([C@@H](C)CO)C(=O)c2cc(NC(=O)Nc3ccc(C(F)(F)F)cc3)ccc2O1	-83	?	·	–	?	113	38	–
CCCC[C@H](O)[C@@H]1CC(OC)=CC(=O)O1	·	·	–	·	·	·	·	·
Cc1ccc(N(C(C)C(N)=O)S(C)(=O)=O)cc1C (configuration not stated)	·	·	–	·	·	·	·	·
